Molecules are shown by their SMILES. In brackets after ≈: the same amount, converted by molar mass. Where only a bound is given, the exact number is not on record here.

One data set concerns Klebsiella pneumoniae. Put plainly: Antibacterial activity against Klebsiella pneumoniae ATCC 13383. The class given is functional. The procedure, abridged:
(§1)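 Broth microdilution in TSB. Stocks at 5 mg/mL in DMSO diluted with TSB to 100 μg/mL, then serially diluted; highest test concentration 25 μg/mL. Bacteria grown 16 h, subcultured 6 h to log phase, adjusted to 10^6 CFU/mL by OD600. MIC = lowest concentration giving complete growth inhibition. At least three repeats, each in duplicate.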

Data set [1] relates to Staphylococcus epidermidis. Put plainly: Antibacterial activity against methicillin-resistant Staphylococcus epidermidis RP62A. The class given is functional. The procedure, abridged: (§2)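 Broth microdilution in TSB. Strains were grown 16 h, subcultured 6 h to log phase, then diluted to 10^6 CFU/mL by OD600. Compound came from a 5 mg/mL DMSO stock diluted in TSB and serially diluted, top final concentration 25 μg/mL. MIC was the lowest concentration giving complete growth inhibition. Done ≥3 times in duplicate.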

Data set [2] relates to Staphylococcus aureus. The data set can be described thus: Antibacterial activity against methicillin-resistant Staphylococcus aureus ATCC 33591. The class given is functional. The essentials: as §2
The nature of data set [3]: Hemolytic activity against mouse RBC measured after 1 hr by microplate reader analysis. It counts as ADME, cell-based, Erythrocyte. The settings on record: mouse red blood cells (erythrocytes). The procedure, abridged:
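Mouse red blood cells collected by centrifugation (500–700g, 10 min), washed three times in PBS, and diluted 20-fold in PBS. Mixed with 2-fold serial dilutions of compound (starting at 1 mg/mL in PBS) and incubated 1 h at 37 °C. After centrifugation, supernatant absorbance read at 540 nm. % hemolysis calculated relative to PBS (0%) and 2% Triton (100%). At least three repeats in duplicate.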

For another data set, the system named is Escherichia coli. The data set can be described thus: Antibacterial activity against Escherichia coli ATCC 25922. It counts as functional. The essentials: as §1
Data set [4] can be described thus: Selectivity ratio of HC50 for hemolytic activity against mouse RBC to MIC for methicillin-resistant Staphylococcus aureus. The conditions noted are these: mouse red blood cells (erythrocytes). The class given is toxicity. The procedure, abridged: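 Mouse RBCs were washed three times in PBS and diluted in 20 volumes of PBS. They were mixed with compound 2-fold serially diluted from 1 mg/mL in PBS, incubated 1 h at 37 °C, then centrifuged; supernatant read at A540. % hemolysis was calculated against PBS (0%) and 2% Triton (100%). Done ≥3 times in duplicate. HC50 was divided by the MRSA MIC.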

Data set [5] concerns Staphylococcus aureus. Put plainly: Antibacterial activity against methicillin-resistant Staphylococcus aureus ATCC 33591 assessed as ratio of MIC after and before 13 serial passages. The class given is functional. The essentials: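 Serial-passage resistance test. A first MIC was run by TSB broth microdilution. Bacteria from the well after the last clear well were resuspended to about 10^6 CFU/mL for the next MIC. This was repeated for 13 passages.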

In the case of `CCCCCCCCCCCCCCCC(=O)N[C@@H](CCCCN)CN1CC(=O)N(c2ccc(N3CN(C[C@H](CCCCN)NC(=O)CCCCCCCCCCCCCCC)CC3=O)cc2)C1`, the MIC (in the data set with Klebsiella pneumoniae; in data set [1]; in the data set on Staphylococcus aureus [2]; in the data set with Escherichia coli) was over 25 µg/mL in each case. In data set [3], this molecule showed a concentration for 50% haemolysis (HC50) at 1 h of over 250 µg/mL.

For `CCCCCC(=O)N[C@@H](CCCCN)CN1CC(=O)N(c2ccc(N3CN(C[C@H](CCCCN)NC(=O)CCCCC)CC3=O)cc2)C1`, the MIC (in the data set on Klebsiella pneumoniae; in data set [1]; in the data set on Staphylococcus aureus [2]; against Escherichia coli) was over 25 µg/mL each time. This molecule gave an HC50 at 1 h in data set [3] of over 250 µg/mL.

With `N=C(N)NCCCC[C@@H](CN1CC(=O)N(c2ccc(N3CN(C[C@H](CCCCNC(=N)N)NC(=O)CC45C[C@H]6C[C@@H](C4)C[C@@H](C5)C6)CC3=O)cc2)C1)NC(=O)CC12C[C@H]3C[C@@H](C1)C[C@@H](C2)C3`, the MIC was over 25 µg/mL against Klebsiella pneumoniae, 2 µg/mL (≈ 2.19 µM) in data set [1], 1 µg/mL (≈ 1.1 µM) against Staphylococcus aureus [2] and over 25 µg/mL against Escherichia coli. The selectivity ratio in data set [4] was determined as 250. This molecule yielded an HC50 at 1 h in data set [3] of 250 µg/mL.

For the molecule `NCCCC[C@@H](CN1CC(=O)N(c2ccc(N3CN(C[C@H](CCCCN)NC(=O)Cc4ccc5ccccc5c4)CC3=O)cc2)C1)NC(=O)Cc1ccc2ccccc2c1`, the MIC (in the data set on Klebsiella pneumoniae; in data set [1]; with Staphylococcus aureus [2]; against Escherichia coli) was over 25 µg/mL each time. Moreover, in data set [3], the HC50 at 1 h is over 250 µg/mL.

Take `CCCCCCCCCCCC(=O)N[C@@H](CCCCN)CN1CC(=O)N(c2ccc(N3CN(C[C@H](CCCCN)NC(=O)CCCCCCCCCCC)CC3=O)cc2)C1`: the MIC was over 25 µg/mL in the data set on Klebsiella pneumoniae, 2 µg/mL (≈ 2.38 µM) in data set [1], 1 µg/mL (≈ 1.19 µM) with Staphylococcus aureus [2] and over 25 µg/mL against Escherichia coli. Moreover, the selectivity ratio in data set [4] was over 250. In data set [3], the HC50 at 1 h was over 250 µg/mL.

Consider `CCCCCCCCCC(=O)N[C@@H](Cc1ccccc1)CN1CC(=O)N(c2ccc(N3CN(C[C@H](Cc4ccccc4)NC(=O)CCCCCCCCC)CC3=O)cc2)C1`, for which the MIC (against Klebsiella pneumoniae; in data set [1]; against Staphylococcus aureus [2]; with Escherichia coli) was over 25 µg/mL throughout. This molecule returned an HC50 at 1 h in data set [3] of over 250 µg/mL.

With `CCCCCCCC(=O)N[C@@H](CCCCN)CN1CC(=O)N(c2ccc(N3CN(C[C@H](CCCCN)NC(=O)CCCCCCC)CC3=O)cc2)C1`, the MIC (with Klebsiella pneumoniae; in data set [1]; in the data set with Staphylococcus aureus [2]; with Escherichia coli) was over 25 µg/mL throughout. The molecule further showed an HC50 at 1 h in data set [3] of over 250 µg/mL.

For the molecule `CCCCCCCCCC(=O)N[C@@H](CCCCN)CNCC(=O)Nc1ccc(NC(=O)CNC[C@H](CCCCN)NC(=O)CCCCCCCCC)cc1`, the MIC against Klebsiella pneumoniae is over 25 µg/mL; in data set [1] it was 2 µg/mL (≈ 2.63 µM); with Staphylococcus aureus [2] it was 2 µg/mL (≈ 2.63 µM); against Escherichia coli, over 25 µg/mL. The selectivity ratio in data set [4] was over 125. In data set [3], this molecule registered an HC50 at 1 h of over 250 µg/mL.

Consider `NCCCC(=O)N[C@@H](Cc1ccccc1)CN1CC(=O)N(c2ccc(N3CN(C[C@H](Cc4ccccc4)NC(=O)CCCN)CC3=O)cc2)C1`, for which the MIC (in the data set on Klebsiella pneumoniae; in data set [1]; against Staphylococcus aureus [2]; with Escherichia coli) was over 25 µg/mL each time. Further, the HC50 at 1 h in data set [3] was over 250 µg/mL.

Regarding `CCCCCCCCCC(=O)N[C@@H](CCCCNC(=N)N)CN1CC(=O)N(c2ccc(N3CN(C[C@H](CCCCNC(=N)N)NC(=O)CCCCCCCCC)CC3=O)cc2)C1`, the MIC against Klebsiella pneumoniae is 5 µg/mL (≈ 5.77 µM); in data set [1], 5 µg/mL (≈ 5.77 µM); against Staphylococcus aureus [2], 1 µg/mL (≈ 1.15 µM); in the data set on Escherichia coli, over 25 µg/mL. Also, in data set [4], the selectivity ratio came to 125. The same molecule registered an HC50 at 1 h in data set [3] of 125 µg/mL.

With `CCn1cc(C(=O)O)c(=O)c2cc(F)c(N3CCNCC3)cc21` [NORFLOXACIN], the Ratio in the data set with Staphylococcus aureus [5] is over 22.

`CCCCCCCCCCCCCC(=O)N[C@@H](CCCCN)CN1CC(=O)N(c2ccc(N3CN(C[C@H](CCCCN)NC(=O)CCCCCCCCCCCCC)CC3=O)cc2)C1`: the MIC (against Klebsiella pneumoniae; in data set [1]; in the data set with Staphylococcus aureus [2]; against Escherichia coli) was over 25 µg/mL each time. The HC50 at 1 h in data set [3] is over 250 µg/mL.

As to `O=C(O)c1cn(C2CC2)c2cc(N3CCNCC3)c(F)cc2c1=O` [CIPROFLOXACIN], the MIC in the data set on Klebsiella pneumoniae was determined as 0.3 µg/mL (≈ 0.905 µM); in data set [1] it was 0.15 µg/mL (≈ 0.453 µM); in the data set with Staphylococcus aureus [2], 0.15 µg/mL (≈ 0.453 µM); with Escherichia coli it was 0.07 µg/mL (≈ 0.211 µM).

`NCCCC[C@@H](CN1CC(=O)N(c2ccc(N3CN(C[C@H](CCCCN)NC(=O)CC45C[C@H]6C[C@@H](C4)C[C@@H](C5)C6)CC3=O)cc2)C1)NC(=O)CC12C[C@H]3C[C@@H](C1)C[C@@H](C2)C3`: the MIC (against Klebsiella pneumoniae; in data set [1]; in the data set with Staphylococcus aureus [2]; in the data set with Escherichia coli) was over 25 µg/mL each time. In addition, the concentration for 50% haemolysis (HC50) at 1 h in data set [3] was over 250 µg/mL.

As usually defined, the MIC is the lowest concentration that inhibits growth of the organism. A higher MIC goes with weaker potency. Broadly, the HC50 is the concentration that lyses half of the red blood cells. Read a low HC50 as stronger haemolysis.

Values taken from ChEMBL document CHEMBL4699493, “Development of Bis-cyclic Imidazolidine-4-one Derivatives as Potent Antibacterial Agents” (J Med Chem, 2020).
